The source made the active and inactive calls. The calls are words filed in the database; no cut-off is given here.
What was measured:
[1] = molecular target: T1, Broad substrate specificity ATP-binding cassette transporter ABCG2 (Homo sapiens, UniProt Q9UNQ0); test: Inhibition of ABCG2 (unknown origin)
T1 sequence (Q9UNQ0 whole entry): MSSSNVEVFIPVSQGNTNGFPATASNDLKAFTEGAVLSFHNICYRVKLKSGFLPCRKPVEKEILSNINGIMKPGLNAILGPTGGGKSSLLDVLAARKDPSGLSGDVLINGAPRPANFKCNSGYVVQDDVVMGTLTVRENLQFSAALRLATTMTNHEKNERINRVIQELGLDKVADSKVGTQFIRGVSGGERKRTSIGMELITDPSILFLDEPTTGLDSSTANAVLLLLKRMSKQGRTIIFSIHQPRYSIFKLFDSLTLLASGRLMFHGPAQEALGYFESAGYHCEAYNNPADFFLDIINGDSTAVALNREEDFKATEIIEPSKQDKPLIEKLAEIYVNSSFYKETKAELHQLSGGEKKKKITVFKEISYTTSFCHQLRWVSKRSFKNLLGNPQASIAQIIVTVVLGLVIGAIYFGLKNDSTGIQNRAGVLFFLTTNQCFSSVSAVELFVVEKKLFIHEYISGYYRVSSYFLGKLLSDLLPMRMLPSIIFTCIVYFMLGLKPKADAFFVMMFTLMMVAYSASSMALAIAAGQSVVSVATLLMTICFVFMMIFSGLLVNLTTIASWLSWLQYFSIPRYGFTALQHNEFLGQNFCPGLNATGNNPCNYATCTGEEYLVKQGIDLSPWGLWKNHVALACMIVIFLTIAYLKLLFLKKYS

[2] = molecular target: T1, Broad substrate specificity ATP-binding cassette transporter ABCG2; test: Inhibition of human C-terminal GFP-tagged ABCG2 expressed in MDCK2 cells using pheophorbide A as substrate preincubated for 20 mins followed by substrate addition measured after 120 mins by flow cytometry; type: cell-based, MDCK-II
In short: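 MDCK II BCRP cells, about 45,000/well in KHB, preincubated with compound for 20 min at 37 °C, 5% CO2. Pheophorbide A added (5 µM solution), then 120 min to steady state. Flow cytometry: excitation 488 nm, emission >670 nm (FL3); GFP in FL1. IC50 from 4-parameter logistic fit; duplicates.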

[3] = Cytotoxicity against MDCK2 cells expressing human C-terminal GFP-tagged ABCG2 assessed as reduction in cell viability after 72 hrs by MTT assay; type: ADME, cell-based, Canis lupus familiaris, MDCK-II; details: dog
In short: (§1)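 Seeding 3 x 10³ cells/well, 6 h attachment at 37 °C, 5% CO2, then compound for 72 h. Controls: 10% DMSO (positive), medium (negative). MTT 5 mg/ml stock for 1 h; formazan in DMSO; A570, background 690 nm. Normalized to control; GI50 from variable-slope sigmoidal fit.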

MDCK-II = test: Potentiation of SN-38-induced cytotoxicity in MDCK2 cells assessed as decrease in cell viability at 0.01 to 0.1 uM after 72 hrs by MTT assay; type: functional, cell-based; details: Canis lupus familiaris
In short: (§2)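 SN-38 dose-response curves in MDCK II BCRP cells (canine kidney line stably transfected with human ABCG2 C-terminally fused to GFP) and parental MDCK II wild-type cells. Modulator was present at a final 0.01 or 0.1 µM. Cells were seeded at 3 x 10³ per well, attached 6 h, then exposed 72 h. MTT was read at 570 nm minus 690 nm. Data were normalized and fitted with variable-slope sigmoidal regression.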

[4] = Cytotoxicity against MDCK2 cells assessed as reduction in cell viability after 72 hrs by MTT assay; type: cell-based, Canis lupus familiaris, MDCK-II; details: dog; in short: as §1
[5] = molecular target: T1, Broad substrate specificity ATP-binding cassette transporter ABCG2; test: Inhibition of human C-terminal GFP-tagged ABCG2 expressed in MDCK2 cells assessed as SN-38-induced cytotoxicity by measuring cell viability at 0.01 to 0.1 uM after 72 hrs by MTT assay; type: cell-based; details: mdck-ii; in short: as §2
[6] = molecular target: Multidrug resistance-associated protein 1 (Homo sapiens, UniProt P33527); test: Inhibition of ABCC1 in human H69AR cells at 10 uM incubated for 30 mins measured up to 3600 secs with time intervals of 60 secs by calcein accumulation assay; type: cell-based
In short: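 Calcein AM assay in ABCC1-overexpressing H69AR cells, about 30,000/well, 30 min preincubation with compound at 10 μM. Calcein AM (1.25 µM solution) added; fluorescence at ex 485/em 520 nm every 60 s up to 3600 s at 37 °C.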

[7] = molecular target: T1, Broad substrate specificity ATP-binding cassette transporter ABCG2; test: Inhibition of vanadate-sensitive ATPase activity of recombinant human ABCG2 expressed in baculovirus infected Sf9 cell membrane assessed as decrease in inorganic phosphate production at >1 uM after 20 mins by colorimetry; details: sf9, 20 min
In short: (§3)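 Sf9 membranes from cells infected with baculovirus carrying human wild-type ABCG2, cholesterol-loaded; protein by BCA. Buffer: 40 mM MOPS-Tris pH 7.0, 50 mM KCl, 2 mM DTT, 500 µM EGTA-Tris, 5 mM azide, 1 mM ouabain, 10 µg protein. Reaction started with 3.3 mM MgATP, 20 min at 37 °C. Basal activity with 1 mM orthovanadate; 1 µM quercetin and 1 µM Ko143 as references. Pi by molybdate/ascorbate at 880 nm against K2HPO4 standard; triplicates.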

[8] = molecular target: T1, Broad substrate specificity ATP-binding cassette transporter ABCG2; test: Induction of vanadate-sensitive ATPase activity of recombinant human ABCG2 expressed in baculovirus infected Sf9 cell membrane assessed as increase in inorganic phosphate production up to 1 uM after 20 mins by colorimetry; details: sf9, 20 min; in short: as §3
ABCG2 = test: Therapeutic ratio of GI50 for MDCK2 cells expressing human C-terminal GFP-tagged ABCG2 to IC50 for human C-terminal GFP-tagged ABCG2 expressed in MDCK2 cells; type: ADME, cell-based; details: dog, read-out: TI
In short: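 Ratio of GI50 from a 72 h MTT assay in MDCK II BCRP cells to IC50 from the pheophorbide A assay in the same cells.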

[9] = molecular target: T2, ATP-dependent translocase ABCB1 (Homo sapiens, UniProt P08183); test: Inhibition of ABCB1 in human A2780/ADR cells incubated for 30 mins measured up to 3600 secs with time intervals of 60 secs by calcein accumulation assay; type: cell-based
[10] = molecular target: T1, Broad substrate specificity ATP-binding cassette transporter ABCG2; test: Non-competitive inhibition of human C-terminal GFP-tagged ABCG2 expressed in MDCK2 cells using pheophorbide A as substrate preincubated for 20 mins followed by substrate addition measured after 120 mins by Lineweaver-Burk plot analysis; type: cell-based; details: mdck-ii, 2 h
In short: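 Pheophorbide A accumulation in MDCK II BCRP cells with substrate at 0.2, 0.4, 0.5, 1.0, 1.5 and 2.0 μM. Inhibitor at 0, 0.031, 0.1, 0.18, 0.31 and 0.56 μM. Transport velocities analyzed by Lineweaver-Burk linearization; inhibition type assigned from changes in KM and Vmax.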

[11] = molecular target: T2, ATP-dependent translocase ABCB1; test: Inhibition of ABCB1 mediated efflux in human MCF7/DX1 cells assessed as intracellular rhodamine-123 accumulation after 30 to 40 mins by flow cytometry; type: cell-based

T2 sequence (P08183 whole entry): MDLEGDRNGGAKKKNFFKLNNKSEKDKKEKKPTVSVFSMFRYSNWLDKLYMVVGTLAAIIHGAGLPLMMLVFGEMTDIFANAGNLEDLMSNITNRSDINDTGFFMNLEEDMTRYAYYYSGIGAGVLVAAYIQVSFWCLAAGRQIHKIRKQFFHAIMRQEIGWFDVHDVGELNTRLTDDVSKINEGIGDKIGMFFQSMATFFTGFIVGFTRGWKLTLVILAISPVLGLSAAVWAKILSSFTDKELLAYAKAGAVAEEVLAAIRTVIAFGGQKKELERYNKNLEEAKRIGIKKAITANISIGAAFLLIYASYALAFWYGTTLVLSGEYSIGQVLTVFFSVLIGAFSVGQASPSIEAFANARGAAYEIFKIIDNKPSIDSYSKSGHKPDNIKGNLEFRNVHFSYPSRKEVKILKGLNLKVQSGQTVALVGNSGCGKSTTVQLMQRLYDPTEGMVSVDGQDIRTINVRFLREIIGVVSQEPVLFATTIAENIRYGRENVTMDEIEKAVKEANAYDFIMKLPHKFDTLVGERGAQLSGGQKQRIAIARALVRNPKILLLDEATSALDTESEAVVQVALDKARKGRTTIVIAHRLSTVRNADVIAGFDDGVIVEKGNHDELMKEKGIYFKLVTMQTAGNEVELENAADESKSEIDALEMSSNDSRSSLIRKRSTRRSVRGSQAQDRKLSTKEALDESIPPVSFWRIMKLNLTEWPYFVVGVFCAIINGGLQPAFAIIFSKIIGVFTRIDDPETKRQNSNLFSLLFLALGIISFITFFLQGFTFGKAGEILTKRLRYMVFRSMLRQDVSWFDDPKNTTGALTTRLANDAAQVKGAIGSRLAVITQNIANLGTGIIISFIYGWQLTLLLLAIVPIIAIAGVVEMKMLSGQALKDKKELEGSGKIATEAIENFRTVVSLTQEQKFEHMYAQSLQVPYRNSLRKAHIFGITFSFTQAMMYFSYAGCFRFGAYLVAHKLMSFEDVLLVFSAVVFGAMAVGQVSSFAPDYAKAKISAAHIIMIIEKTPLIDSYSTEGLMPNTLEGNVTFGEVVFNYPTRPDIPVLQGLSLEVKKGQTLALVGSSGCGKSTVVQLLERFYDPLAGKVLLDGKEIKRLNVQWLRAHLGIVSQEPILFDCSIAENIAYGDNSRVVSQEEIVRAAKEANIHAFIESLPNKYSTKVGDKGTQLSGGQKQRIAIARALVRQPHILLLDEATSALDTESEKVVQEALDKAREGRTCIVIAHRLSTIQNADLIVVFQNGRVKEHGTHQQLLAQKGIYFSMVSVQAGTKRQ
Multidrug resistance-associated protein 1, sequence (P33527 whole entry): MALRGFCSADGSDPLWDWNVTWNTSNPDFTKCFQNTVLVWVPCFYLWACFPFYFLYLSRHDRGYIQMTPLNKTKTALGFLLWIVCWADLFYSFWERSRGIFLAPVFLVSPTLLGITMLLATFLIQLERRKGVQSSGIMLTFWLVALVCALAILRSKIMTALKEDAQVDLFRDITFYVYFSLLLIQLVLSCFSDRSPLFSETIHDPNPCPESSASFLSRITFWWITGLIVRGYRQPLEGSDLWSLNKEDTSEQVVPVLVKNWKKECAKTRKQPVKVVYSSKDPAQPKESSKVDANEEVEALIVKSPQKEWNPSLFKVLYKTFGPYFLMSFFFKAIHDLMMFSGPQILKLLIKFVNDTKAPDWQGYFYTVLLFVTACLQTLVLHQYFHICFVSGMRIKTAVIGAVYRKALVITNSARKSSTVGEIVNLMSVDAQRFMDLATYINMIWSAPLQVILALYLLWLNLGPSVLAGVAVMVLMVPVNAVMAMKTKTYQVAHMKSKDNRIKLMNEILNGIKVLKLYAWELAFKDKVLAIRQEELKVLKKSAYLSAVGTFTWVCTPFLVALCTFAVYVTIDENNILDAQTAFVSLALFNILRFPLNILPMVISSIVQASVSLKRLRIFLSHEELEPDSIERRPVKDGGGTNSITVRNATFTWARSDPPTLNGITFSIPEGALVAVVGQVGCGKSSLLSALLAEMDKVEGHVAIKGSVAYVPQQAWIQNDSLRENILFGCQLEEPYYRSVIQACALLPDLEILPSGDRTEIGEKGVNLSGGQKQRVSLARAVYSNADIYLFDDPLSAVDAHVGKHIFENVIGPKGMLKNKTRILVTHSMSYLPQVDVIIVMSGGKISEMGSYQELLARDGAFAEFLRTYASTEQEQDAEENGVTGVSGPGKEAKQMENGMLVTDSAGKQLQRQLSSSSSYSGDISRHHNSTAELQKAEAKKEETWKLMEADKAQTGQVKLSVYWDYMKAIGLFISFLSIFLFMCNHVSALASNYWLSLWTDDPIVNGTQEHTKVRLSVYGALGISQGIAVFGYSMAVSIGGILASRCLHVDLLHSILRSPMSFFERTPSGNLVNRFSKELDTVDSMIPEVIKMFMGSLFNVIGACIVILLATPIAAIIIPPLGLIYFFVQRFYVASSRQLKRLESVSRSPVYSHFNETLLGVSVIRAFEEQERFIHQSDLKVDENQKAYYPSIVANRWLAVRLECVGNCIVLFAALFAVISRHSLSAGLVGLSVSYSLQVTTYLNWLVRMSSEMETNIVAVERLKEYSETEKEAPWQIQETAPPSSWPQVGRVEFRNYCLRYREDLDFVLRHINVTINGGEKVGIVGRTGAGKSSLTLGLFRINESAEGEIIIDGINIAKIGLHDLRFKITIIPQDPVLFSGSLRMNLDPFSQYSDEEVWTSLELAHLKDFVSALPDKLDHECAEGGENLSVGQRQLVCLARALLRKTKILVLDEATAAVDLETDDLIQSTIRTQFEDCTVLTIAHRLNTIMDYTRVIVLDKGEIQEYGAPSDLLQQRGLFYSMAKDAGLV

COc1ccc(/C=C/C(=O)c2ccc(OC)c(OC)c2)cc1OC
IC50 [1]: 5.12 µM

COc1ccc(/C=C/C(=O)c2ccc(Nc3nc(-c4ccc(OC)c(OC)c4)nc4ccccc34)cc2)cc1OC
IC50 [2]: 0.19 µM | GI50 at 72 h [3]: 92.9 µM | Activity (MDCK-II): Active | GI50 at 72 h [4]: 132 µM | inhibition (INH) [5]: Active | inhibition (INH) [6]: Not Active | inhibition (INH) [7]: Active | Activity [8]: Active | selectivity ratio (ABCG2): 489 | IC50 [9]: 14.9 µM | inhibition (INH) [10]: Active

COc1ccc2c3c1O[C@H]1C[C@@H](OC(=O)CCCCCCCCC(=O)O[C@H]4C=C[C@@]56CN(C)CCc7ccc(OC)c(c75)O[C@H]6C4)C=C[C@@]31CN(C)CC2
IC50 [11]: 0.8 µM
